# Results pooled from the literature.
# Lines come from different studies, so protocols differ.
# Target: Muscarinic acetylcholine receptor M1 (CHRM1, Homo sapiens, UniProt P11229)
# Tested at: 10 µM
# Sequence (P11229 1-460, as in one of the studies): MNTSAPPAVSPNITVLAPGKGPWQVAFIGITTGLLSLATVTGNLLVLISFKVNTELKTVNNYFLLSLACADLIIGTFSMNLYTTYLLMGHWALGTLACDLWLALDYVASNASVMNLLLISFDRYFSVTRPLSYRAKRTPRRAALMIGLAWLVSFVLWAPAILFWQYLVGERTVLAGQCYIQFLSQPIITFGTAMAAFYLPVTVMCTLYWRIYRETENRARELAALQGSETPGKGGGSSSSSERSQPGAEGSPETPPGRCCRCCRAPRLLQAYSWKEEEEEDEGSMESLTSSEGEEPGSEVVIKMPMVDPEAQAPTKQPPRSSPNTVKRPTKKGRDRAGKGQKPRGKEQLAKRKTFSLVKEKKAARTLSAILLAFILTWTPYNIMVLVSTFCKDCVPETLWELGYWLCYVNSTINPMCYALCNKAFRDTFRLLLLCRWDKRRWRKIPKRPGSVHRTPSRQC
SMILES,test,inhibition [%]
CC(C)N1CCC[C@H]1CNC(=O)c1cn(C2CCCC2)c(=O)c2c1c1ccccc1n2C,"ligand displacement, radioligand",-1
C[C@H](C(=O)N[C@H]1COc2ccccc2[C@@H]1S(C)(=O)=O)c1ccc(F)cc1,cell-free assay,-7
CCN(CC)CCCC[C@H](NC(=O)[C@H](CC(C)C)NC(=O)[C@H](C)NC(=O)[C@H](Cc1ccccc1)NC(=O)c1ccc(C(C)(C)C)cc1)C(=O)N[C@@H](CO)C(=O)OC,"ligand displacement, radioligand",1
COCc1c(-c2cc3cc(C)cc(OC)c3s2)c2c(N)ncnn2c1CN1CCNC(=O)C1,"ligand displacement, radioligand",6
CN1CC[C@]2(C)c3cc(OC(=O)Nc4ccccc4)ccc3N(C)[C@H]12,"ligand displacement, radioligand",0
CS(=O)(=O)c1cc(C2(NC(=O)c3cncc4c3cnn4-c3ccc(F)cc3)CC2)ccn1,cell-free assay,-14.8
c1ccc(C(NCCNC(c2ccccc2)c2ccccc2)c2ccccc2)cc1,cell-free assay,21
Clc1ccc2c(C3CCN(CCc4c[nH]c5ccccc45)CC3)c[nH]c2c1,"ligand displacement, radioligand",31
COc1ccc2cc(OCC3(C(=O)O)CN(C(=O)c4ccc(F)cc4)C3)ccc2c1,ligand displacement,-0.03
